Results from ChEMBL document CHEMBL4689842, “EUbOPEN Chemogenomics Library wave 1” (2021).

System: Fibroblast
Assay: Multiplex assay against human fibroblast
Assay type: toxicity, cell-based
How it was run: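 Compound was added to live cells that had been stained at seeding with Hoechst33342, BioTracker Green Microtubule Cytoskeleton Dye, MitoTracker Red and Annexin V Alexa Fluor 680, and imaging followed on a CQ1 microscope at 37°C and 5% CO2. CellPathfinder machine-learning gating divided cells into Hoechst high-intensity objects or normal cells, normal cells into healthy, pyknosed or fragmented nuclei, and pyknosed cells into mitotic or apoptotic. Tubulin, mitochondrial-mass and membrane-permeability phenotypes are per cents of healthy-nucleus cells.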

[1] = 12 h, 1 µM, compound concentration 1 uM, replicate 1
[2] = 12 h, 1 µM, compound concentration 1 uM, replicate 2
[3] = 12 h, 10 µM, compound concentration 10 uM, replicate 1
[4] = 12 h, 10 µM, compound concentration 10 uM, replicate 2
[5] = 24 h, 1 µM, compound concentration 1 uM, replicate 1
[6] = 24 h, 1 µM, compound concentration 1 uM, replicate 2
[7] = 24 h, 10 µM, compound concentration 10 uM, replicate 1
[8] = 24 h, 10 µM, compound concentration 10 uM, replicate 2
[9] = 48 h, 1 µM, compound concentration 1 uM, replicate 1
[10] = 48 h, 1 µM, compound concentration 1 uM, replicate 2
[11] = 48 h, 10 µM, compound concentration 10 uM, replicate 1
[12] = 48 h, 10 µM, compound concentration 10 uM, replicate 2

With CCc1ccc(OCc2ccccc2C(=O)Nc2ccc3nc(C)cc(N)c3c2)cc1.Cl the “Population Apoptotic (%)” value [1] was 67%, the “Population Fragmented Nuclei (%)” value [1] was 31% and the “Population Healthy Nuclei (%)” value [1] was 33%. For the same molecule, the “Population Hoechst High Intensity Objects (%)” value [1] was 11%, the “Population Membrane Permeable-Phenotype (%)” value [1] was 9% and the “Population Mitochondria Different-Phenotype (%)” value [1] was 44%. For the same molecule, the “Population Mitotic Cells (%)” value [1] was 32%, the “Population Normal (%)” value [1] was 88% and the “Population Pyknosed Nuclei (%)” value [1] was 35%. The “Population Tubulin-Different-Phenotype (%)” value [1] was 63%, the “Total Cell Count” value [1] was 177 and the “Population Apoptotic (%)” value [2] was 71%. The “Population Fragmented Nuclei (%)” value [2] was 33%, the “Population Hoechst High Intensity Objects (%)” value [2] was 16% and the “Population Membrane Permeable-Phenotype (%)” value [2] was 28%. For the same molecule, the “Population Mitochondria Different-Phenotype (%)” value [2] was 92%, the “Population Mitotic Cells (%)” value [2] was 28% and the “Population Normal (%)” value [2] was 84%. The “Population Pyknosed Nuclei (%)” value [2] was 33%, the “Population Tubulin-Different-Phenotype (%)” value [2] was 85% and the “Total Cell Count” value [2] was 68. The “Population Apoptotic (%)” value [3] was 26%, the “Population Fragmented Nuclei (%)” value [3] was 15% and the “Population Healthy Nuclei (%)” value [3] was 18%. The “Population Hoechst High Intensity Objects (%)” value [3] was 22%, the “Population Membrane Permeable-Phenotype (%)” value [3] was 16% and the “Population Mitochondria Different-Phenotype (%)” value [3] was 55%. For the same molecule, the “Population Mitotic Cells (%)” value [3] was 73%, the “Population Normal (%)” value [3] was 77% and the “Population Pyknosed Nuclei (%)” value [3] was 65%. The “Population Tubulin-Different-Phenotype (%)” value [3] was 88%, the “Total Cell Count” value [3] was 125 and the “Population Apoptotic (%)” value [4] was 76%. The “Population Fragmented Nuclei (%)” value [4] was 8%, the “Population Healthy Nuclei (%)” value [4] was 14% and the “Population Hoechst High Intensity Objects (%)” value [4] was 12%. The “Population Membrane Permeable-Phenotype (%)” value [4] was 100%, the “Population Mitochondria Different-Phenotype (%)” value [4] was 100% and the “Population Mitotic Cells (%)” value [4] was 23%. For the same molecule, the “Population Normal (%)” value [4] was 87%, the “Population Pyknosed Nuclei (%)” value [4] was 77% and the “Population Tubulin-Different-Phenotype (%)” value [4] was 100%. The “Total Cell Count” value [4] was 50, the “Population Apoptotic (%)” value [5] was 79% and the “Population Fragmented Nuclei (%)” value [5] was 32%. For the same molecule, the “Population Healthy Nuclei (%)” value [5] was 22%, the “Population Hoechst High Intensity Objects (%)” value [5] was 13% and the “Population Membrane Permeable-Phenotype (%)” value [5] was 10%. For the same molecule, the “Population Mitochondria Different-Phenotype (%)” value [5] was 60%, the “Population Mitotic Cells (%)” value [5] was 20% and the “Population Normal (%)” value [5] was 86%. For the same molecule, the “Population Pyknosed Nuclei (%)” value [5] was 45%, the “Population Tubulin-Different-Phenotype (%)” value [5] was 86% and the “Total Cell Count” value [5] was 158. The “Population Apoptotic (%)” value [6] was 83%, the “Population Fragmented Nuclei (%)” value [6] was 25% and the “Population Healthy Nuclei (%)” value [6] was 28%. The “Population Hoechst High Intensity Objects (%)” value [6] was 17%, the “Population Membrane Permeable-Phenotype (%)” value [6] was 27% and the “Population Mitochondria Different-Phenotype (%)” value [6] was 90%. For the same molecule, the “Population Mitotic Cells (%)” value [6] was 16%, the “Population Normal (%)” value [6] was 82% and the “Population Pyknosed Nuclei (%)” value [6] was 46%. The “Population Tubulin-Different-Phenotype (%)” value [6] was 63%, the “Total Cell Count” value [6] was 92 and the “Population Apoptotic (%)” value [7] was 40%. For the same molecule, the “Population Fragmented Nuclei (%)” value [7] was 25%, the “Population Healthy Nuclei (%)” value [7] was 48% and the “Population Hoechst High Intensity Objects (%)” value [7] was 50%. For the same molecule, the “Population Membrane Permeable-Phenotype (%)” value [7] was 16%, the “Population Mitochondria Different-Phenotype (%)” value [7] was 37% and the “Population Mitotic Cells (%)” value [7] was 60%. The “Population Normal (%)” value [7] was 49%, the “Population Pyknosed Nuclei (%)” value [7] was 25% and the “Population Tubulin-Different-Phenotype (%)” value [7] was 97%. The “Total Cell Count” value [7] was 155, the “Population Apoptotic (%)” value [8] was 70% and the “Population Fragmented Nuclei (%)” value [8] was 15%. For the same molecule, the “Population Healthy Nuclei (%)” value [8] was 38%, the “Population Hoechst High Intensity Objects (%)” value [8] was 31% and the “Population Membrane Permeable-Phenotype (%)” value [8] was 47%. For the same molecule, the “Population Mitochondria Different-Phenotype (%)” value [8] was 94%, the “Population Mitotic Cells (%)” value [8] was 30% and the “Population Normal (%)” value [8] was 68%. The “Population Pyknosed Nuclei (%)” value [8] was 45%, the “Population Tubulin-Different-Phenotype (%)” value [8] was 94% and the “Total Cell Count” value [8] was 47. For the same molecule, the “Population Apoptotic (%)” value [9] was 90%, the “Population Fragmented Nuclei (%)” value [9] was 46% and the “Population Healthy Nuclei (%)” value [9] was 20%. For the same molecule, the “Population Hoechst High Intensity Objects (%)” value [9] was 20%, the “Population Membrane Permeable-Phenotype (%)” value [9] was 40% and the “Population Mitochondria Different-Phenotype (%)” value [9] was 32%. The “Population Mitotic Cells (%)” value [9] was 9%, the “Population Normal (%)” value [9] was 79% and the “Population Pyknosed Nuclei (%)” value [9] was 33%. The “Population Tubulin-Different-Phenotype (%)” value [9] was 72%, the “Total Cell Count” value [9] was 157 and the “Population Apoptotic (%)” value [10] was 84%. The “Population Fragmented Nuclei (%)” value [10] was 51%, the “Population Healthy Nuclei (%)” value [10] was 25% and the “Population Hoechst High Intensity Objects (%)” value [10] was 16%. For the same molecule, the “Population Membrane Permeable-Phenotype (%)” value [10] was 30%, the “Population Mitochondria Different-Phenotype (%)” value [10] was 55% and the “Population Mitotic Cells (%)” value [10] was 15%. For the same molecule, the “Population Normal (%)” value [10] was 83%, the “Population Pyknosed Nuclei (%)” value [10] was 23% and the “Population Tubulin-Different-Phenotype (%)” value [10] was 70%. The “Total Cell Count” value [10] was 96, the “Population Fragmented Nuclei (%)” value [11] was 68% and the “Population Healthy Nuclei (%)” value [11] was 28%. The “Population Hoechst High Intensity Objects (%)” value [11] was 47%, the “Population Membrane Permeable-Phenotype (%)” value [11] was 4% and the “Population Mitochondria Different-Phenotype (%)” value [11] was 68%. The “Population Normal (%)” value [11] was 52%, the “Population Pyknosed Nuclei (%)” value [11] was 2% and the “Population Tubulin-Different-Phenotype (%)” value [11] was 86%. For the same molecule, the “Total Cell Count” value [11] was 146, the “Population Apoptotic (%)” value [12] was 100% and the “Population Fragmented Nuclei (%)” value [12] was 86%. For the same molecule, the “Population Healthy Nuclei (%)” value [12] was 8%, the “Population Hoechst High Intensity Objects (%)” value [12] was 39% and the “Population Membrane Permeable-Phenotype (%)” value [12] was 0%. For the same molecule, the “Population Mitochondria Different-Phenotype (%)” value [12] was 50%, the “Population Mitotic Cells (%)” value [12] was 0% and the “Population Normal (%)” value [12] was 60%. The “Population Pyknosed Nuclei (%)” value [12] was 4%, the “Population Tubulin-Different-Phenotype (%)” value [12] was 50% and the “Total Cell Count” value [12] was 38.
